From ChEMBL document CHEMBL1135842, “Synthesis and biological activity of polygalloyl-dendrimers as stable tannic acid mimics” (Bioorg Med Chem Lett, 2002)

Columns and labels:
[1] = The degree of collagen cross-linking by hydrothermal shrinkage temperature was determined; type: functional
How it was run: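 Purified skin collagen matrices incubated 48 h at room temperature with samples at 4 mM in 85% glycerol; hydrothermal shrinkage onset temperature (Ts) recorded, with untreated matrix as reference. Means of five experiments with SEM; significance versus tannic acid at p<0.05.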

[2] = Effective dose required for antioxidant activity was measured as dose giving 50% decolorization of 2,2-diphenyl-1-picryl-hydrazyl (DPPH); type: functional
How it was run: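 DPPH radical scavenging: compounds serially diluted ([…]), incubated with […] in 75% ethanol for 15 min at room temperature; absorbance read at 550 nm. ED50 (dose giving 50% decolorization) obtained by linear regression of absorbance curves; means of five experiments, SEM reported.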

| Structure (SMILES) | Ts [1] [°C] | ED50 [2] [µM] |
| --- | --- | --- |
| O=C(O)c1cc(O)c(O)c(O)c1 | 57.5 | 14.3 |
| O=C(OC[C@H]1O[C@@H](OC(=O)c2cc(O)c(O)c(OC(=O)c3cc(O)c(O)c(O)c3)c2)[C@H](OC(=O)c2cc(O)c(O)c(OC(=O)c3cc(O)c(O)c(O)c3)c2)[C@@H](OC(=O)c2cc(O)c(O)c(OC(=O)c3cc(O)c(O)c(O)c3)c2)[C@@H]1OC(=O)c1cc(O)c(O)c(OC(=O)c2cc(O)c(O)c(O)c2)c1)c1cc(O)c(O)c(OC(=O)c2cc(O)c(O)c(O)c2)c1 | 59.5 | 2.9 |
| O=C(O)c1cc(OCCNC(=O)c2cc(O)c(O)c(O)c2)cc(OCCNC(=O)c2cc(O)c(O)c(O)c2)c1 | 58.4 | 13.7 |
| O=C(O)c1cc(OCCNC(=O)c2cc(OCCNC(=O)c3cc(OCCNC(=O)c4cc(O)c(O)c(O)c4)cc(OCCNC(=O)c4cc(O)c(O)c(O)c4)c3)cc(OCCNC(=O)c3cc(OCCNC(=O)c4cc(O)c(O)c(O)c4)cc(OCCNC(=O)c4cc(O)c(O)c(O)c4)c3)c2)cc(OCCNC(=O)c2cc(OCCNC(=O)c3cc(OCCNC(=O)c4cc(O)c(O)c(O)c4)cc(OCCNC(=O)c4cc(O)c(O)c(O)c4)c3)cc(OCCNC(=O)c3cc(OCCNC(=O)c4cc(O)c(O)c(O)c4)cc(OCCNC(=O)c4cc(O)c(O)c(O)c4)c3)c2)c1 | 57 | 4.7 |
| O=C(O)c1cc(OCCNC(=O)c2cc(OCCNC(=O)c3cc(O)c(O)c(O)c3)cc(OCCNC(=O)c3cc(O)c(O)c(O)c3)c2)cc(OCCNC(=O)c2cc(OCCNC(=O)c3cc(O)c(O)c(O)c3)cc(OCCNC(=O)c3cc(O)c(O)c(O)c3)c2)c1 | 57.9 | 7.4 |
